In ChEMBL document CHEMBL4229499, “Development of novel silanol-based human pregnane X receptor (PXR) agonists with improved receptor selectivity” (Bioorg Med Chem, 2018):
pEC50, pIC50: −log10 of the molar value.

Assays:
[1] = target: T1, Nuclear receptor subfamily 1 group I member 2 (Homo sapiens, UniProt O75469); test: Agonist activity at VP16-fused human PXR expressed in HEK293 cells after 24 hrs by luciferase reporter gene assay; format: cell-based; details: for pEC50: read-out: EC50; for EC50: hek293
T1 sequence (O75469 whole entry): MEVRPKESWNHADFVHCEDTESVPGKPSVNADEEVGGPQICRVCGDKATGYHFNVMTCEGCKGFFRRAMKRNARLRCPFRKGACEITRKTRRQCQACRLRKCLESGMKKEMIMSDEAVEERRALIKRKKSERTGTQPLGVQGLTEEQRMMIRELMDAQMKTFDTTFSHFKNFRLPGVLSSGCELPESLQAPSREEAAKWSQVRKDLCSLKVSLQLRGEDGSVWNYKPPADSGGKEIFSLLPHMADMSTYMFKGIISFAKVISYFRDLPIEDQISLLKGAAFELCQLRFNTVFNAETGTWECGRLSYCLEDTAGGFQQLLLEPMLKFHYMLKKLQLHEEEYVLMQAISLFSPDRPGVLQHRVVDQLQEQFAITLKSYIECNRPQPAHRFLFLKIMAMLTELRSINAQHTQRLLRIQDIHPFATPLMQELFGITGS
Method in brief: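 HEK293 cells grown in DMEM with 5% FBS and penicillin/streptomycin at 37 °C, 5% CO₂. Seeded at 20% confluence 24 h before calcium-phosphate co-transfection with 150 ng receptor expression plasmid (PXR as a VP16 fusion), 500 ng luciferase reporter and 10 ng β-gal vector. Luciferase was normalized to β-galactosidase, in triplicate transfections.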

[2] = Octanol/water partition co-efficient, log P of the compound by HPLC method; format: physicochemical
[3] = target: T2, Nuclear receptor ROR-alpha (Homo sapiens, UniProt P35398); test: Inhibition of human RORalpha1 expressed in HEK293 cells after 24 hrs by luciferase reporter gene assay; format: cell-based; details: for IC50: hek293; for pIC50: read-out: IC50
T2 sequence (P35398 whole entry): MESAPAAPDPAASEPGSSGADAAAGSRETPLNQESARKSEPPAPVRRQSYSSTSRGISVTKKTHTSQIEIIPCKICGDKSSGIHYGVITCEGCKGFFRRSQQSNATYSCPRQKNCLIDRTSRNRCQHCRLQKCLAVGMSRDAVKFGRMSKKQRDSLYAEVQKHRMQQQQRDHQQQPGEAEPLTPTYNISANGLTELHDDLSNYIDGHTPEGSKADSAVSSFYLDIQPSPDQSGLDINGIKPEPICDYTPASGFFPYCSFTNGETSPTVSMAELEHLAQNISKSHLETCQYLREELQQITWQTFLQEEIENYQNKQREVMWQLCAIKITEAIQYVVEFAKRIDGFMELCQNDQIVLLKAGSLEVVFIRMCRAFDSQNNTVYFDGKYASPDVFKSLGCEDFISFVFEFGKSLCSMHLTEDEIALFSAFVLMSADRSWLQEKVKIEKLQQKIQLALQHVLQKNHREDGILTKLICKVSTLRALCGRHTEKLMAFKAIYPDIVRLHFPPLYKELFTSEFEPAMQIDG

[4] = target: T3, Nuclear receptor ROR-gamma (Homo sapiens, UniProt P51449); test: Inhibition of human RORgamma1 expressed in HEK293 cells after 24 hrs by luciferase reporter gene assay; format: cell-based; details: for IC50: hek293; for pIC50: read-out: IC50
T3 sequence (P51449 whole entry): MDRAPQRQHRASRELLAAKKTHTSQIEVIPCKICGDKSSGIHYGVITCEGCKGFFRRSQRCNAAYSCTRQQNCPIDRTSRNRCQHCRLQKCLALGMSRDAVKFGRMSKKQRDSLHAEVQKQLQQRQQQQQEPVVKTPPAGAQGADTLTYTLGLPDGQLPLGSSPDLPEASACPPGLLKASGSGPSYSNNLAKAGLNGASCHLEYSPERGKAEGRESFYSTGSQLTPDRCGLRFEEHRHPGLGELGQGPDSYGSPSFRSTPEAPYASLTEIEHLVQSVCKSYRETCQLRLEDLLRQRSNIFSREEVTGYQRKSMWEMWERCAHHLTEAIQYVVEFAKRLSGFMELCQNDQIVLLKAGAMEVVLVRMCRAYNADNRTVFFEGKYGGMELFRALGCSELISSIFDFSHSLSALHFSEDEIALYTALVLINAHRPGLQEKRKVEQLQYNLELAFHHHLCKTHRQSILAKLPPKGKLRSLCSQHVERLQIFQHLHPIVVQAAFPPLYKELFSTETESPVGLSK

[5] = target: T4, Nuclear receptor ROR-gamma (Homo sapiens) (UniProt P51449); test: Agonist activity at human RORgamma1 expressed in HEK293 cells after 24 hrs by luciferase reporter gene assay; format: cell-based
T4 sequence (whole entry): T3 sequence (P51449 whole entry)

[6] = target: T5, Nuclear receptor ROR-alpha (Homo sapiens) (UniProt P35398); test: Agonist activity at human RORalpha1 expressed in HEK293 cells after 24 hrs by luciferase reporter gene assay; format: cell-based
T5 sequence (whole entry): T2 sequence (P35398 whole entry)

| SMILES | pEC50 [1] | logP [2] | IC50 [3] | IC50 [4] | EC50 [1] | pIC50 [4] | Activity [5] [%] | Activity [6] [%] | pIC50 [3] |
| --- | --- | --- | --- | --- | --- | --- | --- | --- | --- |
| COCCN(c1ccc([Si](C)(C)O)cc1)S(=O)(=O)c1ccccc1 | 5.38 | 2.81 | Not Active | Not Active |  |  |  |  |  |
| CC(C)(O)c1ccc(N(CC(F)(F)F)S(=O)(=O)c2ccccc2)cc1 |  |  | Not Active |  | Not Active | < 4.52 |  |  |  |
| CN(c1ccc([Si](C)(C)O)cc1)S(=O)(=O)c1ccccc1 | 5.47 | 2.9 |  |  |  |  | 54 | 53 |  |
| CCCCN(c1ccc([Si](C)(C)O)cc1)S(=O)(=O)c1ccccc1 | 5.19 | 4.05 |  |  |  | < 4.52 |  |  | < 4.52 |
| CCN(c1ccc([Si](C)(C)O)cc1)S(=O)(=O)c1ccccc1 | 5.72 | 3.2 |  |  |  | < 4.52 |  |  | < 4.52 |
| C[Si](C)(O)c1ccc(N(Cc2ccccc2)S(=O)(=O)c2ccccc2)cc1 | 5.49 | 3.92 |  |  |  | < 4.52 |  |  | < 4.52 |
| COC(=O)CN(c1ccc(C(C)(C)O)cc1)S(=O)(=O)c1ccccc1 |  | 2.35 | Not Active |  | Not Active | < 4.52 |  |  |  |
| COC(=O)CN(c1ccc([Si](C)(C)O)cc1)S(=O)(=O)c1ccccc1 | 5.85 | 2.79 | Not Active | Not Active |  |  |  |  |  |
| C[Si](C)(O)c1ccc(N(CC(F)(F)F)S(=O)(=O)c2ccccc2)cc1 | 6.20 |  |  |  |  | 4.96 |  |  | < 4.52 |
| O=C(O)c1ccc(N(CC(F)(F)F)S(=O)(=O)c2ccccc2)cc1 |  |  | Not Active | Not Active | Not Active |  |  |  |  |
| C[Si](C)(O)c1ccc(NS(=O)(=O)c2ccccc2)cc1 | 5.62 | 2.22 | Not Active | Not Active |  |  |  |  |  |
| C[Si](C)(O)c1ccc(N(CCc2ccccc2)S(=O)(=O)c2ccccc2)cc1 | 4.85 | 4.32 |  |  |  | < 4.52 |  |  | < 4.52 |
